Tests used:
Format in all cases: functional
[1] = test system: A549; experiment: Antitumor activity against A549/ATCC cell line; settings: Homo sapiens
Procedure, shortened: (§1)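 Drugs were screened against a panel of up to 60 human cancer cell lines. The end-point was LC50, the drug concentration lethal to 50% of the cancer cells. Values were expressed as log LC50 and plotted as mean graphs centred on the log of the panel-mean LC50. Bars to the right mark lines with lower log LC50 than the mean.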

[2] = test system: CCRF-CEM; experiment: Antitumor activity against CCRF-CEM leukemia cell line; settings: Homo sapiens, read-out: Log LC50 (the source's name) (converted); procedure, shortened: as §1
[3] = test system: DMS-114; experiment: Antitumor activity against DMS 114 cell line; settings: Homo sapiens; procedure, shortened: as §1
[4] = test system: EKVX; experiment: Antitumor activity against EKVX cell line; settings: Homo sapiens; procedure, shortened: as §1
[5] = test system: HCT-15; experiment: Antitumor activity against HCT-15 cell line; settings: Homo sapiens, read-out: Log LC50 (the source's name) (converted); procedure, shortened: as §1
[6] = test system: HOP-62; experiment: Antitumor activity against HOP-62 cell line; settings: Homo sapiens; procedure, shortened: as §1
[7] = test system: HOP-18; experiment: Antitumor activity against HOP-18 cell line; settings: Homo sapiens, read-out: Log LC50 (the source's name) (converted); procedure, shortened: as §1
[8] = test system: HOP-92; experiment: Antitumor activity against HOP-92 cell line; settings: Homo sapiens, read-out: Log LC50 (the source's name) (converted); procedure, shortened: as §1
[9] = test system: HT-29; experiment: Antitumor activity against HT 29 cell line; settings: Homo sapiens, read-out: Log LC50 (the source's name) (converted); procedure, shortened: as §1
[10] = test system: K562; experiment: Antitumor activity against K-562 leukemia cell line; settings: Homo sapiens, read-out: Log LC50 (the source's name) (converted); procedure, shortened: as §1
[11] = test system: KM12; experiment: Antitumor activity against KM 12 cell line; settings: Homo sapiens, read-out: Log LC50 (the source's name) (converted); procedure, shortened: as §1
[12] = test system: KM-20L2; experiment: Antitumor activity against KM 20L2 cell line; settings: Homo sapiens; procedure, shortened: as §1
[13] = test system: IGROV-1; experiment: Antitumor activity against IGROVI cell line; settings: Homo sapiens; procedure, shortened: as §1
[14] = test system: LXFL 529; experiment: Antitumor activity against […] cell line; settings: Homo sapiens; procedure, shortened: as §1
[15] = test system: M14; experiment: Antitumor activity against M 14 cell line; settings: Homo sapiens; procedure, shortened: as §1
[16] = test system: M19-MEL; experiment: Antitumor activity against M 19-MEL cell line; settings: Homo sapiens; procedure, shortened: as §1
[17] = test system: LOX IMVI; experiment: Antitumor activity against LOX IMVI cell line; settings: Homo sapiens; procedure, shortened: as §1
[18] = test system: MOLT-4; experiment: Antitumor activity against MOLT-4 leukemia cell line; settings: Homo sapiens; procedure, shortened: as §1
[19] = test system: Malme-3M; experiment: Antitumor activity against MALME-3M cell line; settings: Homo sapiens; procedure, shortened: as §1
[20] = test system: NCI-H522; experiment: Antitumor activity against NCI-H522 cell line; settings: Homo sapiens; procedure, shortened: as §1
[21] = test system: NCI-H226; experiment: Antitumor activity against NCI-H226 cell line; settings: Homo sapiens; procedure, shortened: as §1
[22] = test system: OVCAR-8; experiment: Antitumor activity against OVCAR-8 cell line; settings: Homo sapiens, read-out: Log LC50 (the source's name) (converted); procedure, shortened: as §1
[23] = test system: OVCAR-3; experiment: Antitumor activity against OVCAR-3 cell line; settings: Homo sapiens; procedure, shortened: as §1
[24] = test system: NCI-H322M; experiment: Antitumor activity against NCI-H322M cell line; settings: Homo sapiens, read-out: Log LC50 (the source's name) (converted); procedure, shortened: as §1
[25] = test system: OVCAR-5; experiment: Antitumor activity against OVCAR-5 cell line; settings: Homo sapiens; procedure, shortened: as §1
[26] = test system: RPMI-8226; experiment: Antitumor activity against RPMI-8226 leukemia cell line; settings: Homo sapiens, read-out: Log LC50 (the source's name) (converted); procedure, shortened: as §1
[27] = test system: CAKI-1; experiment: Antitumor activity against Renal cancer CAKI-1 cell line; settings: Homo sapiens, read-out: Log LC50 (the source's name) (converted); procedure, shortened: as §1
[28] = test system: 786-0; experiment: Antitumor activity against Renal cancer 786-O cell line; settings: Homo sapiens; procedure, shortened: as §1
[29] = test system: ACHN; experiment: Antitumor activity against Renal cancer ACHN cell line; settings: Homo sapiens, read-out: Log LC50 (the source's name) (converted); procedure, shortened: as §1
[30] = test system: SN12C; experiment: Antitumor activity against Renal cancer SN 12C cell line; settings: Homo sapiens; procedure, shortened: as §1
[31] = test system: TK-10; experiment: Antitumor activity against Renal cancer TK-10 cell line; settings: Homo sapiens; procedure, shortened: as §1
[32] = test system: UO-31; experiment: Antitumor activity against Renal cancer UO-31 cell line; settings: Homo sapiens; procedure, shortened: as §1
[33] = test system: SK-MEL-2; experiment: Antitumor activity against SK-MEL-2 cell line; settings: Homo sapiens, read-out: Log LC50 (the source's name) (converted); procedure, shortened: as §1
[34] = test system: SF-539; experiment: Antitumor activity against SF-539 cell line; settings: Homo sapiens; procedure, shortened: as §1
[35] = test system: SNB-19; experiment: Antitumor activity against SNB-19 cell line; settings: Homo sapiens
Procedure, shortened: (§2)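 Screened against a panel of up to 60 human cancer cell lines. Read-out is LC50, the drug concentration lethal to 50% of the cells, expressed as log LC50. The mean log LC50 across the screened lines is the centre line of the mean graph. Each line's deviation from that mean is shown as a bar.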

[36] = test system: SNB-; experiment: Antitumor activity against SNB-71 cell line; settings: Homo sapiens, read-out: Log LC50 (the source's name) (converted); procedure, shortened: as §2
[37] = test system: SF-295; experiment: Antitumor activity against SF-295 cell line; settings: Homo sapiens, read-out: Log LC50 (the source's name) (converted); procedure, shortened: as §1
[38] = test system: SW-620; experiment: Antitumor activity against SW-620 cell line; settings: Homo sapiens; procedure, shortened: as §2
[39] = test system: SK-MEL-5; experiment: Antitumor activity against SK-MEL-5 cell line; settings: Homo sapiens; procedure, shortened: as §2
[40] = test system: SNB-75; experiment: Antitumor activity against SNB-75 cell line; settings: Homo sapiens; procedure, shortened: as §2
[41] = test system: SK-OV-3; experiment: Antitumor activity against SK-OV-3 cell line; settings: Homo sapiens, read-out: Log LC50 (the source's name) (converted); procedure, shortened: as §2
[42] = test system: SK-MEL-28; experiment: Antitumor activity against SK-MEL-28 cell line; settings: Homo sapiens; procedure, shortened: as §2
[43] = test system: UACC-257; experiment: Antitumor activity against UACC-257 cell line; settings: Homo sapiens; procedure, shortened: as §2
[44] = test system: U-251; experiment: Antitumor activity against U251 cell line; settings: Homo sapiens; procedure, shortened: as §2
[45] = Mean log10 LC50 was determined; procedure, shortened: as §2
[46] = test system: DLD-1; experiment: Antitumor activity against DLD-1 cell line; settings: Homo sapiens; procedure, shortened: as §1
[47] = test system: HCC 2998; experiment: Antitumor activity against HCC2998 cell line; settings: Homo sapiens, read-out: Log LC50 (the source's name) (converted); procedure, shortened: as §1
[48] = test system: SF-268; experiment: Antitumor activity against SF-268 cell line; settings: Homo sapiens; procedure, shortened: as §1
[49] = test system: XF498; experiment: Antitumor activity against XF 498 cell line; settings: Homo sapiens, read-out: Log LC50 (the source's name) (converted); procedure, shortened: as §2
[50] = test system: RXF 393; experiment: Antitumor activity against Renal cancer RXF-393 cell line; settings: Homo sapiens; procedure, shortened: as §1
[51] = test system: OVCAR-4; experiment: Antitumor activity against OVCAR-4 cell line; settings: Homo sapiens; procedure, shortened: as §1

For `CC(=O)OC1CCn2c1nc1c2C(=O)C(N2CC2)=C(C)C1=O` (stereo unspecified), the LC50 [1] was 7760 nM, the CC50 [2] was over 100000 nM and the LC50 [3] was over 100000 nM. It also gave an LC50 [4] of 832 nM, a CC50 [5] of 3090 nM and an LC50 [6] of 219 nM. The CC50 [7] was 3160 nM, the CC50 [8] was 11200 nM and the CC50 [9] was 5370 nM. For the same compound, the CC50 [10] was over 100000 nM, the CC50 [11] was 1070 nM and the LC50 (concentration lethal to 50% of cells) [12] was 4370 nM. For the same compound, the LC50 [13] was 8130 nM, the LC50 [14] was 525 nM and the LC50 [15] was 324 nM. The LC50 [16] was over 100000 nM, the LC50 [17] was 66.1 nM and the LC50 [18] was over 100000 nM. For the same compound, the LC50 [19] was 589 nM, the LC50 [20] was 100 nM and the LC50 [21] was 955 nM. For the same compound, the CC50 [22] was 1000 nM, the LC50 [23] was 3390 nM and the CC50 [24] was 2690 nM. The LC50 [25] was 3390 nM, the CC50 [26] was over 100000 nM and the CC50 [27] was 6460 nM. It also gave an LC50 [28] of 347 nM, a CC50 [29] of 2340 nM and an LC50 [30] of 617 nM. It also gave an LC50 [31] of 2880 nM, an LC50 (concentration lethal to 50% of cancer cells) [32] of 145 nM and a CC50 [33] of 479 nM. For the same compound, the LC50 (concentration lethal to 50% of cells) [34] was 631 nM, the LC50 [35] was 2570 nM and the CC50 [36] was 6460 nM. It also gave a CC50 [37] of 2000 nM, an LC50 [38] of 4270 nM and an LC50 [39] of 224 nM. For the same compound, the LC50 [40] was 603 nM, the CC50 [41] was 2950 nM and the LC50 [42] was 603 nM. The LC50 [43] was 2040 nM, the LC50 [44] was 3090 nM and the Mean log LC50 [45] was -5.68. The LC50 [46] was 53700 nM, the CC50 [47] was 372 nM and the LC50 [48] was 5620 nM. For the same compound, the CC50 [49] was 126 nM, the LC50 [50] was 51.3 nM and the LC50 [51] was 380 nM.
